Measured values as given in ChEMBL document CHEMBL1137338, “Effects of substitution on 9-(3-bromo-4-fluorophenyl)-5,9-dihydro-3H,4H-2,6-dioxa-4- azacyclopenta[b]naphthalene-1,8-dione, a dihydropyridine ATP-sensitive potassium channel opener” (J Med Chem, 2006).

Tests used:
[1] = biological target: Sulfonylurea receptor 2, Kir6.2 (Homo sapiens) (UniProt Q14654+O60706); experiment: Ability to open human urinary bladder Kir6.2 containing SUR2B in Ltk cells by FLIPR assay relative to P1075; type: functional, cell-based
Summary of the method: (§1)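 Ltk- cells stably transfected with the Kir6.2/SUR2B exon 17- splice variant. Membrane potential was followed with DiBAC dye in a 96-well cell-based kinetic fluorescence (FLIPR) assay. The highest concentration tested was 10 µM. Each compound's maximal fluorescence response was expressed as % of the response to the reference opener.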

[2] = biological target: Sulfonylurea receptor 2, Kir6.2 (Homo sapiens, UniProt O60706+Q14654); experiment: Ability to open human urinary bladder Kir6.2 channel containing SUR2B in Ltk cells by FLIPR assay; type: functional, cell-based; summary of the method: as §1
Sulfonylurea receptor 2, Kir6.2, sequence (Q14654 whole entry): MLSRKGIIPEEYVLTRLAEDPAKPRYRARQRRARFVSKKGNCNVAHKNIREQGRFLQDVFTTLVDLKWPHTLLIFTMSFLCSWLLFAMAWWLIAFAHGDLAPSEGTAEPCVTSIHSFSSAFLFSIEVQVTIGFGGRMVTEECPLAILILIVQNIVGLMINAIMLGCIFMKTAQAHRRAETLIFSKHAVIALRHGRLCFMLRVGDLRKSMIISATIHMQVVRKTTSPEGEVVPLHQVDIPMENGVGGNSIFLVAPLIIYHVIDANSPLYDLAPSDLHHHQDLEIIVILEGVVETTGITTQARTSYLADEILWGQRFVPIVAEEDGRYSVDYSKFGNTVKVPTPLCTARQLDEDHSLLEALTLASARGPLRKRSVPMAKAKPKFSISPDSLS
Sulfonylurea receptor 2, Kir6.2, sequence (O60706 whole entry): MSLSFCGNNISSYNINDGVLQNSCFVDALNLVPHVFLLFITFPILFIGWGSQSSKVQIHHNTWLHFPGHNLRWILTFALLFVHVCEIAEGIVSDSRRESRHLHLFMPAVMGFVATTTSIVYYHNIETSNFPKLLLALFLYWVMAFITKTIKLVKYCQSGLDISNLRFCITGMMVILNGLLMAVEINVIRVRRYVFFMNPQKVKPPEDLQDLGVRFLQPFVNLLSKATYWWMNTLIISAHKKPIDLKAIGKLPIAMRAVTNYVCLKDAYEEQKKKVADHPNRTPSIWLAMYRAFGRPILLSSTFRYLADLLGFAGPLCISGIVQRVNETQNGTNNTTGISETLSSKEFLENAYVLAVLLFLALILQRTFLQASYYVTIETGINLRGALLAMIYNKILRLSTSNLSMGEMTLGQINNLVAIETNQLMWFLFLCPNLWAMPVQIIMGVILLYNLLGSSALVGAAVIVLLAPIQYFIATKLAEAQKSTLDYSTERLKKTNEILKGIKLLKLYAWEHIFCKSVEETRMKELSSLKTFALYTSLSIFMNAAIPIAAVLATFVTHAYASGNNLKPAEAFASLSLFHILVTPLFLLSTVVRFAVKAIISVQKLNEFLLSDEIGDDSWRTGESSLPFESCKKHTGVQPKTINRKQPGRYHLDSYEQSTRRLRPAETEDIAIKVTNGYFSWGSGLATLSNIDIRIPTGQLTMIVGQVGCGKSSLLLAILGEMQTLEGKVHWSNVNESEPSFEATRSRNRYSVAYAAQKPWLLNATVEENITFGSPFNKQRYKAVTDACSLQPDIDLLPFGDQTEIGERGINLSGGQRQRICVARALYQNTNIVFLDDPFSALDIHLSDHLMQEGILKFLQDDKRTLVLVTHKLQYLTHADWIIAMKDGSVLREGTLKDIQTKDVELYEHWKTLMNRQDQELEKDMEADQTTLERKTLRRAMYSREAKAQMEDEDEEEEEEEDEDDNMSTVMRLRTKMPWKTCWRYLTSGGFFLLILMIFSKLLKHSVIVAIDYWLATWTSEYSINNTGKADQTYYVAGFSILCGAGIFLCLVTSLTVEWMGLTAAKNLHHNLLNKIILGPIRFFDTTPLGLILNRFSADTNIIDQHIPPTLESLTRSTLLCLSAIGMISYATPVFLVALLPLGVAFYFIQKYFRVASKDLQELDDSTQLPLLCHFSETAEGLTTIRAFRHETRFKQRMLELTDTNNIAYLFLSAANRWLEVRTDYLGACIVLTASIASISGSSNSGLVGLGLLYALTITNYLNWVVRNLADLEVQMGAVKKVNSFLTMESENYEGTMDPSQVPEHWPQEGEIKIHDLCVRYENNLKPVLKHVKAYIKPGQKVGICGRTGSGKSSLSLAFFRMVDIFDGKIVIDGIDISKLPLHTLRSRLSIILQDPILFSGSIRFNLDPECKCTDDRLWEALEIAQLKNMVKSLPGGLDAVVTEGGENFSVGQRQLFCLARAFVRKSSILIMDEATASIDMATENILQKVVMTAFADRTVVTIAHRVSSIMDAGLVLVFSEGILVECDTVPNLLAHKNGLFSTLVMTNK

| Efficacy [1] [%] | EC50 [2] [nM] | Structure (SMILES) |
| --- | --- | --- |
| 94 |  | CC[C@@H]1OCC(O)=C2C1=NC1=C(C(=O)COC1)[C@H]2c1ccc(F)c(Br)c1 (stereo in doubt; 70b) |
| 94 |  | CC[C@H]1OCC(O)=C2C1=NC1=C(C(=O)COC1)[C@H]2c1ccc(C)c(Br)c1 (stereo in doubt; 78a) |
| 89 |  | CC[C@H]1OC(O)=C2C1=NC1=C(C(=O)C(C)(C)OC1)[C@H]2c1ccc(F)c(Br)c1 (stereo in doubt; 36a) [listing 1 of 2 here] |
| 101 |  | CC[C@@H]1OC(O)=C2C1=NC1=C(C(=O)COC1)[C@H]2c1ccc(F)c(Br)c1 (stereo in doubt; 20a) |
| 119 |  | CCC[C@H]1OC(O)=C2C1=NC1=C(C(=O)COC1)[C@H]2c1ccc(Br)c(Br)c1 (racemic) |
| 75 |  | C[C@H]1OC(O)=C2C1=NC1=C(C(=O)COC1)[C@H]2c1ccc(F)c(Br)c1 (racemic) |
| 66 |  | CCC[C@@H]1OC(O)=C2C1=NC1=C(C(=O)COC1)[C@H]2c1ccc(F)c(Br)c1 (stereo in doubt; 22b) |
| 89 |  | C[C@@H]1OC(O)=C2C1=NC1=C(C(=O)COC1)[C@H]2c1ccc(F)c(Br)c1 (stereo in doubt; 17b) |
| 89 |  | CC[C@H]1OCC(O)=C2C1=NC1=C(C(=O)COC1)[C@H]2c1ccc(Cl)c(Br)c1 (stereo in doubt; 75a) |
| 77 |  | CC1(C)OCC2=C(C1=O)C(c1ccc(F)c(Br)c1)C1=C(O)OCC1=N2 (stereo in doubt; 9b) |
| 104 |  | CC[C@H]1OCC(O)=C2C1=NC1=C(C(=O)COC1)[C@H]2c1ccc(Br)c(Br)c1 (stereo in doubt; 77b) |
| 66 |  | CC(C)C[C@H]1OC(O)=C2C1=NC1=C(C(=O)COC1)[C@H]2c1ccc(F)c(Br)c1 (stereo in doubt; 31a) |
| 104 |  | COC[C@H]1OC(O)=C2C1=NC1=C(C(=O)COC1)[C@H]2c1ccc(F)c(Br)c1 (stereo in doubt; 25b) |
| 48 |  | CC[C@H]1OC(O)=C2C1=NC1=C(C(=O)COC1(C)C)[C@H]2c1ccc(F)c(Br)c1 (racemic) [listing 1 of 2 here] |
| 86 |  | CC1(C)OCC2=C(C1=O)C(c1ccc(F)c(Br)c1)C1=C(O)OCC1=N2 (stereo in doubt; 9) |
| 94 |  | C[C@@H]1OCC2=C(C1=O)[C@@H](c1ccc(F)c(Br)c1)C1=C(O)OCC1=N2 (stereo in doubt; 7b) |
| 100 |  | C[C@@H]1OC(O)=C2C1=NC1=C(C(=O)COC1)[C@H]2c1ccc(F)c(Br)c1 (racemic) |
| 74 |  | CCC[C@H]1OC(O)=C2C1=NC1=C(C(=O)COC1)[C@H]2c1ccc(F)c(Cl)c1 (stereo in doubt; 39a) [listing 1 of 2 here] |
| 76 |  | CC[C@H]1OCC(O)=C2C1=NC1=C(C(=O)COC1)[C@H]2c1ccc(Br)c(Br)c1 (racemic) |
| 60 |  | CC[C@@H]1OCC(O)=C2C1=NC1=C(C(=O)COC1)[C@H]2c1ccc(F)c(Br)c1 (racemic) |
| 121 |  | CCC[C@H]1OC(O)=C2C1=NC1=C(C(=O)COC1)[C@H]2c1ccc(Br)c(Cl)c1 (stereo in doubt; 44a) |
| 104 |  | CCC[C@H]1OC(O)=C2C1=NC1=C(C(=O)COC1)[C@H]2c1ccc(C)c(Br)c1 (racemic) |
| 56 |  | CC[C@H]1OCC(O)=C2C1=NC1=C(C(=O)COC1)[C@H]2c1ccc(C)c(Br)c1 (stereo in doubt; 78b) [listing 1 of 2 here] |
| 70 |  | CC[C@H]1OC(O)=C2C1=NC1=C(C(=O)C(C)(C)OC1)[C@H]2c1ccc(F)c(Br)c1 (racemic) |
| 95 |  | CCC[C@H]1OC(O)=C2C1=NC1=C(C(=O)COC1)[C@H]2c1ccc(Cl)c(Cl)c1 (racemic) |
| 47 |  | CC[C@H]1OCC(O)=C2C1=NC1=C(C(=O)COC1)[C@H]2c1ccc(F)c(I)c1 (racemic) |
| 118 |  | CC[C@H]1OCC(O)=C2C1=NC1=C(C(=O)COC1)[C@H]2c1ccc(Cl)c(Cl)c1 (stereo in doubt; 74a) |

| Efficacy [1] [%] | EC50 [2] [nM] | Structure (SMILES) |
| --- | --- | --- |
| 81 |  | C[C@@H]1OCC2=C(C1=O)[C@@H](c1ccc(F)c(Br)c1)C1=C(O)OCC1=N2 (racemic) |
| 99 |  | CCC[C@H]1OC(O)=C2C1=NC1=C(C(=O)COC1)[C@H]2c1ccc(Cl)c(Br)c1 (stereo in doubt; 43b) |
| 90 |  | CCC[C@@H]1OC(O)=C2C1=NC1=C(C(=O)COC1)[C@H]2c1ccc(F)c(Br)c1 (racemic) |
| 87 |  | CC[C@@H]1OCC(O)=C2C1=NC1=C(C(=O)COC1)[C@H]2c1ccc(F)c(Br)c1 (stereo in doubt; 70a) |
| 87 |  | CCC[C@H]1OC(O)=C2C1=NC1=C(C(=O)COC1)[C@H]2c1ccc(C)c(Br)c1 (stereo in doubt; 46b) [listing 1 of 2 here] |
| 46 |  | CC[C@H]1OCC(O)=C2C1=NC1=C(C(=O)COC1)[C@H]2c1ccc(Br)c(Cl)c1 (racemic) [listing 1 of 2 here] |
| 77 |  | CC[C@H]1OC(O)=C2C1=NC1=C(C(=O)COC1(C)C)[C@H]2c1ccc(F)c(Br)c1 (stereo in doubt; 38a) [listing 1 of 2 here] |
| 76 |  | CC[C@H]1OCC(O)=C2C1=NC1=C(C(=O)COC1)[C@H]2c1ccc(Br)c(Cl)c1 (stereo in doubt; 76a) |
| 103 |  | COC[C@H]1OC(O)=C2C1=NC1=C(C(=O)COC1)[C@H]2c1ccc(F)c(Br)c1 (racemic) |
| 104 |  | CC1(C)OCC2=C(C1=O)C(c1ccc(F)c(Br)c1)C1=C(O)OCC1=N2 (single isomer, unassigned; (+)) [listing 1 of 2 here] |
| 86 |  | C[C@H]1OC(O)=C2C1=NC1=C(C(=O)COC1)[C@H]2c1ccc(F)c(Br)c1 (stereo in doubt; 18a) |
| 104 |  | C[C@@H]1OCC2=C(C1=O)[C@H](c1ccc(F)c(Br)c1)C1=C(O)OCC1=N2 (racemic) [listing 1 of 2 here] |
| 104 |  | CCC[C@H]1OC(O)=C2C1=NC1=C(C(=O)COC1)[C@H]2c1ccc(Br)c(Br)c1 (stereo in doubt; 45a) |
|  | 1580 | CC[C@H]1OC(O)=C2C1=NC1=C(C(=O)COC1(C)C)[C@H]2c1ccc(F)c(Br)c1 (stereo in doubt; 38a) [listing 2 of 2 here] |
|  | 3390 | CCC[C@H]1OC(O)=C2C1=NC1=C(C(=O)COC1)[C@H]2c1ccc(F)c(Cl)c1 (stereo in doubt; 39a) [listing 2 of 2 here] |
|  | 1000 | CC[C@H]1OCC(O)=C2C1=NC1=C(C(=O)COC1)[C@H]2c1ccc(Br)c(Cl)c1 (racemic) [listing 2 of 2 here] |
|  | > 10000 | O=C1COCC2=C1C(c1ccc(F)c(Br)c1)C1=C(O)C3(CCCC3)OCC1=N2 (stereo not drawn) |
|  | 219 | CCC[C@H]1OC(O)=C2C1=NC1=C(C(=O)COC1)[C@H]2c1ccc(C)c(Br)c1 (stereo in doubt; 46b) [listing 2 of 2 here] |
|  | > 10000 | CC[C@@H]1C2=C(C(=O)N1C)[C@H](c1ccc(F)c(Br)c1)C1=C(O)COCC1=N2 (relative stereo) |
|  | > 10000 | CC[C@H]1C2=C(C(=O)N1C)[C@H](c1ccc(F)c(Br)c1)C1=C(O)COCC1=N2 (relative stereo) |
|  | 437 | CC[C@H]1OC(O)=C2C1=NC1=C(C(=O)C(C)(C)OC1)[C@H]2c1ccc(F)c(Br)c1 (stereo in doubt; 36a) [listing 2 of 2 here] |
|  | 3470 | CC[C@H]1OC(O)=C2C1=NC1=C(C(=O)COC1(C)C)[C@H]2c1ccc(F)c(Br)c1 (racemic) [listing 2 of 2 here] |
|  | 3630 | CC[C@H]1OCC(O)=C2C1=NC1=C(C(=O)COC1)[C@H]2c1ccc(F)c(Cl)c1 (stereo in doubt; 72a) |
|  | 26.9 | CC1(C)OCC2=C(C1=O)C(c1ccc(F)c(Br)c1)C1=C(O)OCC1=N2 (single isomer, unassigned; (+)) [listing 2 of 2 here] |
|  | 5620 | CC[C@H]1OCC(O)=C2C1=NC1=C(C(=O)COC1)[C@H]2c1ccc(C)c(Br)c1 (stereo in doubt; 78b) [listing 2 of 2 here] |
|  | 457 | C[C@@H]1OCC2=C(C1=O)[C@H](c1ccc(F)c(Br)c1)C1=C(O)OCC1=N2 (racemic) [listing 2 of 2 here] |
